High-throughput results: PubChem BioAssay, Johns Hopkins Ion Channel Center
Shown are actives, neighbours in structure and some others; about 3.7% of the full set was active somewhere.
KCNQ1 inh: human KCNQ1 channel inhibition | B-score at 10 µM | 310,000 compounds, 1.3% hits | CHO-K1 KCNQ1, FluxOR thallium flux fluorescence; active compounds read high | AID 2642;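 active means compounds whose thallium flux B-score, printed positive for inhibition, exceeds three library SD while starting fluorescence stays within three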;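 further: channel opened by potassium depolarization with thallium stimulus after 20 min compound exposure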
Target sequence (P51787 whole entry, looked up): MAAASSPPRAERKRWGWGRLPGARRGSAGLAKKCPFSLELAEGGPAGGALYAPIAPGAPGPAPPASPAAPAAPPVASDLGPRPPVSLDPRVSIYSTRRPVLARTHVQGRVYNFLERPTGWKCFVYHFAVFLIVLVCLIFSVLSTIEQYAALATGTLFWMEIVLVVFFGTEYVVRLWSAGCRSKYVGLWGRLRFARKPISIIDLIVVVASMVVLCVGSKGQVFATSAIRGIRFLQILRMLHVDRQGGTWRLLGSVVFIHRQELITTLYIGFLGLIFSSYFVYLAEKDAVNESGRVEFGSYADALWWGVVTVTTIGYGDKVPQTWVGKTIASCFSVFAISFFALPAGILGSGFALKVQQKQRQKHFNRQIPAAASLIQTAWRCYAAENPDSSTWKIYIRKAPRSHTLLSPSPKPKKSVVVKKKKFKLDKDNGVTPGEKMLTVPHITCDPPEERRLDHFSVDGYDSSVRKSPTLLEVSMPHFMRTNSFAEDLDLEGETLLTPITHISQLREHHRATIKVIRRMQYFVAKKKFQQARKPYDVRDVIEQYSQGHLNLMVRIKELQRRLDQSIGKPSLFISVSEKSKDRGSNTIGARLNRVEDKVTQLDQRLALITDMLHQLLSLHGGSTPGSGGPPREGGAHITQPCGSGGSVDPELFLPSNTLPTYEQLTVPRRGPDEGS
Kir21 inh: blocks the mouse Kir2.1 inward-rectifier potassium channel; HEK293-Kir2.1, FluxOR thallium flux fluorescence; active compounds read low; AID 1672; B-score at 10 µM; 310,000 compounds, 0.85% hits;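 active means fluorescence ratio B-score at or below minus 3 SD of library scores, with starting-brightness B-score within 2 SD, cut at about -4.2 in these data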;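 further: channel flux triggered by added potassium and thallium sulfate stimulus; B-score of peak minus minimum fluorescence over baseline after thallium stimulus; more negative B-score means stronger Kir2.1 block with less thallium influx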
KCNK3 inh: human KCNK3 channel inhibition, primary screen; CHO-KCNK3 thallium flux, FluxOR fluorescence; active compounds read low; B-score at 10 µM; 340,000 compounds, 0.84% hits;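 active means B-score under library mean minus 4 SD, starting fluorescence ratio at most library mean plus 5 SD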;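 further: more negative B-score means stronger inhibition of thallium flux through KCNK3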
KCNK9 inh: inhibitors of human KCNK9 two-pore domain potassium channel | Q9NPC2 | 310,000 compounds, 1.2% hits | B-score at 10 µM | HEK293 KCNK9, FluxOR thallium flux fluorescence; active compounds read low;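 active means ratio B-score over 3 SD below the library mean, with starting fluorescence within 5 SD of its mean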;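 further: negative B-score means less thallium flux so channel inhibition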
hERG protect: hERG (human) protection from proarrhythmic block. CHO-hERG, FluxOR thallium flux, dofetilide IC70 present. 310,000 compounds, 0.51% hits. activation (rescue from dofetilide block), less the hit threshold, % at 10 µM. Q12809;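 active means activation above the mean of controls blocked by dofetilide plus 5 SD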;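 further: thallium influx through hERG after potassium depolarization seen as dye fluorescence rise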
KCNQ1 pot: potentiates or activates the human KCNQ1 potassium channel | P51787 | CHO-K1 KCNQ1, thallium flux FluxOR fluorescence; active compounds read high | B-score at 10 µM | 310,000 compounds, 0.35% hits | AID 2648;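 active means fluorescence ratio B-score, a plate-corrected score, at least three library SD, with initial intensity B-score within 5 SD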
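assay system = KCNQ1-transfected CHO-K1 cells | medium = assay buffer with matched DMSO | probe or stimulus = depolarizing K+/Tl+ stimulus, K2SO4 and Tl2SO4 each 12.5 mM in 5x stock | dosing = single dose | incubation = dye 90 min, compound 20 min, room temperature | detection = kinetic FluxOR fluorescence, 10 s baseline plus 110 s post-stimulus | evaluation = ratio B score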
KCNK3 inh conf: human KCNK3 channel inhibition, confirmation assay; shares compounds with KCNK3 inh; CHO-KCNK3 thallium flux, FluxOR fluorescence; 0% buffer, 100% carvedilol maximal block; ratio percent of control, % at 10 µM; 2,400 compounds, 99% hits;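 active means ratio percent of control, averaged over triplicates, above buffer control mean plus 5 SD, cut at about 64% in these data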;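 further: ratio is the fluorescence rise from min to max over baseline after thallium stimulus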
KCNK3 uninduced: counter-screen for KCNK3 inhibitors: effect in non-induced cells. shares compounds with KCNK3 inh. non-induced KCNK3 parental cells, FluxOR thallium flux; active compounds read low. thallium flux ratio (lower = more inhibition) at 10 µM. 2,400 compounds, 40% hits;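 active means thallium flux ratio, averaged over three wells, more than 5 SD below the buffer control mean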;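 further: host cells are CHO cells without KCNK3 induction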
A number is an active result; n = inactive; x = no result shown.

SMILES	KCNQ1 inh	Kir21 inh	KCNK3 inh	KCNK9 inh	hERG protect	KCNQ1 pot	KCNK3 inh conf	KCNK3 uninduced
O=C1/C(=C\c2ccc(O)cc2)SC(=S)N1/N=C/c1ccc(O)cc1	7	n	-8.83	n	n	n	109.0	0.152
Cc1cccc(OCC(=O)NCCCNC(=O)c2ccncc2)c1	n	n	n	n	n	n	x	x
O=C(/C=C/c1ccccc1Cl)c1cccnc1	n	n	-9.73	n	n	n	86.3	n
O=C(c1ccccc1)C1CCN(c2ncccc2[N+](=O)[O-])CC1	n	n	-8.81	n	n	n	84.7	n
COc1ccc(Oc2cnn(-c3ccccc3)c(=O)c2Br)cc1	n	n	n	n	n	n	x	x
COc1ccc2nc(N)sc2c1	n	n	n	n	n	n	x	x
Nc1ncnc2c1c(-c1ccc(Oc3ccccc3)cc1)cn2C1CCCC1	x	x	-12	x	x	x	115	n
CCOc1ccc(C2c3c(oc4ccccc4c3=O)C(=O)N2c2ccc(C)cn2)cc1OC (stereo not drawn)	n	n	-10.8	n	n	n	98.7	n
Cc1onc(-c2ccccc2)c1C(=O)OCCOc1ccc([N+](=O)[O-])cc1[N+](=O)[O-]	n	n	-10.2	n	n	n	92.0	n
Cc1cnccc1CN(C)Cc1cn(C)nc1-c1ccc(Oc2ccccc2)cc1	n	n	-10	n	n	n	118	0.15
O=C(CCSc1nc(-c2ccco2)cc(C(F)(F)F)n1)N1CCCc2ccccc21	n	n	-9.9	n	n	n	100	n
Nn1c(SCc2ccccc2F)nnc1-c1ccncc1	n	n	n	n	n	n	x	x
CCOP(=O)(OCC)c1nc(-c2cccc3ccccc23)oc1NCc1ccc(OC)cc1	n	n	-10.9	n	n	n	107.3	0.157
COc1ccc(S(=O)(=O)N2CCCc3ccccc32)cc1[N+](=O)[O-]	n	n	n	n	n	n	x	x
c1ccc(NCCC2OCC3(CO2)COC(CCNc2ccccc2)OC3)cc1 (stereo not drawn)	x	x	n	x	x	x	x	x
COC(=O)c1ccccc1NC(=O)COC(=O)c1ccccc1N=Nc1ccc(N(C)C)cc1	n	n	n	n	n	n	x	x
CCN(C(=O)CN1C(=O)S/C(=C\C=C\c2ccccc2)C1=O)C1CCS(=O)(=O)C1 (stereo not drawn)	n	n	n	n	n	n	x	x
Cc1ccc(C(C(=O)NC2CCCC2)N(C(=O)c2csnn2)C2CCCC2)o1 (stereo not drawn)	n	n	n	n	n	n	x	x
COCCOCCn1c(/C=C/c2ccccc2)nc2ccccc21	n	n	-9.2	n	n	n	93	n
CC(=O)Nc1cccc(NC(=O)C(C)N2c3cccc4cccc(c34)S2(=O)=O)c1 (stereo not drawn)	n	n	n	n	n	n	x	x
O=S(=O)(SC1=NCCN1)c1ccccc1	x	x	n	x	x	x	x	x
COc1ccccc1NC(=O)c1ccc(-c2nn(C)c(=O)c3ccccc23)cc1	n	n	-9.94	n	n	n	96.0	n
CC(C)OCCCn1c(=NC(=O)c2ccncc2)c(C#N)cc2c(=O)n3ccccc3nc21	n	n	n	n	n	n	x	x
CCOC(=O)CSc1c(-c2ccc(Cl)cc2)[nH]c2ccccc12	n	n	n	n	n	n	x	x
CCCC(=O)c1c[nH]c(C(=O)NCCc2ccccn2)c1	n	n	-10.8	n	n	n	70.0	n
SMILES	KCNQ1 inh	Kir21 inh	KCNK3 inh	KCNK9 inh	hERG protect	KCNQ1 pot	KCNK3 inh conf	KCNK3 uninduced
COc1ccc(CN2C(=O)[C@@H]3Cc4c([nH]c5ccccc45)C(C)(C)N3C2=O)cc1	n	n	n	n	n	n	x	x
CCn1c2ccccc2c2cc(NC(=O)c3ccc(Br)o3)ccc21	n	n	-10.5	n	n	n	115.7	n
O=[N+]([O-])c1c(Nc2ccc(O)cc2)cc(Cl)c2nonc12	9	-6.45	-11	n	n	n	164.3	0.0537
Cc1ccc(-c2cc(-c3ccc(C)o3)nc(N)c2C#N)cc1	n	n	-10.9	n	n	n	101.3	n
CC(c1cccs1)N(Cc1ccco1)C(=S)Nc1ccccc1Cl (stereo not drawn)	n	n	-9	n	n	n	107	n
CCOC(=O)c1c(C)[nH]c(C(=O)COC(=O)c2ccco2)c1C	x	x	n	x	x	x	x	x
O=C(CSc1nnc(-c2cccc(Br)c2)o1)N1CCOCC1	n	n	n	n	n	n	x	x
COCC(C)n1c(SCc2cc(C(=O)OC)c(C)o2)nc2ccccc2c1=O (stereo not drawn)	n	n	-8.88	n	n	n	90.0	n
O=S(=O)(c1cccc(S(=O)(=O)N2CCCC2)c1)N1CCCCC1	n	n	n	n	n	n	x	x
Cc1ccc(C)c(S(=O)(=O)NCC(=O)OCC(=O)Nc2sccc2C(N)=O)c1	x	x	n	x	x	x	x	x
COc1ccc(C(=O)NC2CCN(CC(=O)NCc3cccc(OC)c3)CC2)cc1	n	n	n	n	n	n	x	x
O=C(NN=Cc1cc(=O)[nH]c(=O)[nH]1)c1ccncc1	x	x	n	x	x	x	x	x
C[C@H](NC(=O)c1cccc([N+](=O)[O-])c1)C(=O)OCC(=O)c1ccccc1Br	x	x	n	x	x	x	x	x
COC(=O)c1cc(NC(=O)c2cc(-c3ccccc3Cl)oc2C(F)(F)F)ccc1N1CCOCC1	8	n	-11.3	n	n	n	84.0	0.125
CCN(C(=O)COC(=O)c1ccccc1Cc1ccccc1)c1c(N)n(Cc2ccccc2)c(=O)[nH]c1=O	x	x	n	x	x	x	x	x
COc1ccc(-c2cc(OC)c3c(C)oc(C)c3c(=O)c2)cc1OC	n	n	-9	n	n	n	113	0.15
CC(Nc1nc(-c2cccnc2)nc2ccccc12)c1ccc(F)cc1 (stereo not drawn)	8	n	-16.9	-7.86	n	n	125.0	n
CC(C)(C)NC(=O)CN(Cc1cccs1)C(=O)CN1C(=O)C(=O)c2ccccc21	n	n	n	n	n	n	x	x
CCOC(=O)CN1N=C(c2ccc(Cl)cc2)CCC1=O	n	n	n	n	n	n	x	x
COC(=O)c1sccc1NC(=S)N1CCN(c2ccccc2)CC1	n	n	n	n	n	n	x	x
CSc1ccc(CN(C)C(=O)C(c2ccccc2)c2ccccc2)cc1	n	n	-9.97	n	n	n	126.3	0.126
O=[N+]([O-])C(=C1SCCS1)C(=C(Cl)Cl)N1CCCCC1	n	n	-11.4	n	n	n	104.7	n
Cc1ccccc1OCc1nc(-c2ccc(Br)o2)no1	n	n	-12	n	n	n	98	n
Cc1ccc(C(=O)Nc2ccc(Br)c(C(F)(F)F)c2)cc1	n	n	-9.26	n	n	n	119.7	n
COc1ccc(S(=O)(=O)N2CCCCC2)cc1NC(=O)CNc1ccc(F)cc1C	x	x	n	x	x	x	x	x
